Results collected from several papers.
Compare with care: the assays were run in different laboratories.

Structure (SMILES) | system | conditions | quantity | value
CN1CCCCC1Cn1cc(C(=O)c2cc([N+](=O)[O-])ccc2I)c2ccccc21 (racemic) | mouse, plasma | oral, 25 mg/kg | AUC | 1230 ng·h/mL
CCC[C@@](N)(CO)CCc1ccc(OCCCCCC(C)C)cc1 | mouse, plasma | intraperitoneal, 10 mg/kg | AUC(0-t) | 1.06 µM·h
CCN(CC)CCCC[C@H](NC(=O)[C@H](CC(C)C)NC(=O)[C@H](C)NC(=O)[C@H](Cc1ccccc1)NC(=O)c1ccc(C(C)(C)C)cc1)C(=O)N[C@@H](CO)C(=O)OC | male Swiss mouse, blood | intravenous, 3 mg/kg | AUC(0-t) | 1890 ng·h/mL
C[C@]12CC[C@H](n3ccnc3)CC1=CC[C@@H]1[C@@H]2CC[C@]2(C)C(n3cnc4ccccc43)=CC[C@@H]12.Cl | male CD-1 mouse, plasma | oral, 10 mg/kg | AUC(0-t) | 22600 ng·h/mL
Cc1ncc2n1-c1ccc(Cl)cc1C(c1ccccc1F)=NC2 | mouse, plasma | intravenous, 0.3 mg/kg | AUC(0-inf) | 0.15 µM·h
Cc1cc(C)nc(Nc2ncc(C(=O)NCCc3c(C)[nH]c4ccccc34)cn2)c1 | C57BL/6 mouse, plasma | intraperitoneal, 4.4 mg/kg | AUC(0-inf) | 155 ng·h/mL
CN[C@H](CC(C)C)C(=O)N[C@H]1C(=O)N[C@@H](CC(N)=O)C(=O)N[C@H]2C(=O)NC3C(=O)N[C@H](C(=O)N[C@H](C(=O)NCCC[N+](C)(C)C)c4cc(O)cc(O)c4-c4cc3ccc4O)[C@H](O)c3ccc(c(Cl)c3)Oc3cc2cc(c3OC2OC(CO)C(O)[C@H](O)[C@@H]2O[C@H]2CC(C)(NCc3ccc(-c4ccc(Cl)cc4)cc3)[C@H](O)[C@H](C)O2)Oc2ccc(cc2Cl)[C@H]1O (stereo partly drawn) | mouse, plasma | intravenous, 10 mg/kg | AUC | 81100 ng·h/mL
C[C@]12CC[C@H](O)CC1=CC[C@@H]1[C@@H]2CC[C@]2(C)C(n3cnc4ccccc43)=CC[C@@H]12.Cl | mouse, plasma | oral, 10 mg/kg | AUC(0-t) | 26.1 ng·h/mL
NCC(=O)Nc1ccc(-n2nc(C(F)(F)F)cc2-c2ccc3c(ccc4ccccc43)c2)cc1 | mouse, plasma | oral, 80 mg/kg, single dose | AUC(0-t) | 41400 ng·h/mL
